Source: PubChem BioAssay (The Scripps Research Institute Molecular Screening Center)
In the library only some 1.8% were active in any assay of this set; here they are far more common.
CHRM5 PAM: CHRM5 positive allosteric modulation; P08912; CHO-K1 hM5, Fluo-8 calcium, ACh EC20 PAM; 0% = ACh EC20, 100% = ACh EC100; activation, % at 3 µM; hit rate 0.3% among 360,000; AID 624038;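 active = activation above the run cutoff, the mean activation of all test compounds plus 3 SD, cut at about 18% in these data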
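Replicates: One well per compound, no replicates | System: Human M5 receptor in CHO-K1 cells | Benchmarks: Low control EC20 acetylcholine (0%), high control EC100 acetylcholine (100%) | Probe or stimulus: Acetylcholine, EC20 level | Times: Fluo-8 loading 80 min at 37 °C plus 30 min room temperature | Signal: Intracellular calcium via Fluo-8 fluorescence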
M4 PAM: positive allosteric modulators of human muscarinic M4 receptor | P08173 | activation, % at 3 µM | CHO-K1 hM4/Gqi5, Fluo-8 calcium fluorescence, ACh EC20; 0% = ACh EC20, 100% = maximal ACh | AID 624126 | hit rate 0.4% among 360,000;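 active = activation above its plate's cutoff, the mean activation of sample wells plus 3 SD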
Target sequence (P08173 whole entry, looked up): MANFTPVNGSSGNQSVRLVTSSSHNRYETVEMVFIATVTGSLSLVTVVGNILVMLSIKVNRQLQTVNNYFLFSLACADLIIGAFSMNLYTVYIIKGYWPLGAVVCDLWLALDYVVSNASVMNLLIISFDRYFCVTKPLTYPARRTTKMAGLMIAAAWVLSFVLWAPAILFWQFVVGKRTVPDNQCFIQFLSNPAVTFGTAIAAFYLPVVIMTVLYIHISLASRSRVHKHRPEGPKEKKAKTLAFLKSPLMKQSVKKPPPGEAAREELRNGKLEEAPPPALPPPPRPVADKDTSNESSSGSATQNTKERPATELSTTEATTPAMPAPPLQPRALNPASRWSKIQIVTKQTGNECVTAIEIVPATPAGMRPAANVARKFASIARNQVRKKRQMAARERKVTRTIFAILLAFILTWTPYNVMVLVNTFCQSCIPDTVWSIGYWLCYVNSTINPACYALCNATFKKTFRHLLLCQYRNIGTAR
M5 antag: antagonists of human muscarinic M5 receptor (CHRM5); P08912; CHO-hM5 cells, Fluo-8 calcium fluorescence, ACh EC80; inhibition, % at 3 µM; hit rate 0.59% among 360,000;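 active = inhibition above a per-plate cutoff, the mean of that plate's test compounds plus 3 SD, cut at about 27% in these data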;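 note: 0% = acetylcholine EC80 with DMSO and 100% = DMSO without agonist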
M4 ag: agonists of human muscarinic M4 receptor (CHRM4) | P08173 | CHO-K1 hM4/Gqi5, Fluo-8 calcium fluorescence; vehicle 0%, full acetylcholine response 100% | activation, % at 3 µM | hit rate 0.14% among 360,000 | AID 624127;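 active = activation above the run mean over all test wells plus 3 SD, cut at about 32% in these data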;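 note: peak over basal fluorescence ratio per well then scaled between controls; 0% = DMSO wells and 100% = acetylcholine at EC100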
M4 antag: antagonists of human muscarinic M4 receptor (CHRM4); CHO-hM4 cells, ACh EC80, Fluo-8 calcium fluorescence; AID 624125; P08173; inhibition, % at 3 µM; hit rate 0.73% among 360,000;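 active = inhibition above its plate's cutoff, the mean inhibition of sample wells plus 3 SD, cut at about 27% in these data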;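 note: 0% = acetylcholine EC80 with DMSO and 100% = DMSO without agonist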
CHRM5 agonist: agonists of human muscarinic M5 receptor (CHRM5); activation, % at 3 µM; AID 624037; P08912; hit rate 0.19% among 360,000; CHO-K1 hM5 cells, Fluo-8 calcium fluorescence; 0% DMSO wells, 100% maximal acetylcholine response;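 active = activation above the run's mean over test compounds plus 3 SD, cut at about 23% in these data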;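 note: signal is peak over basal fluorescence ratio across the kinetic read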
* marks the source's active call; other numbers are inactive results.

SMILES	CHRM5 PAM	M4 PAM	M5 antag	M4 ag	M4 antag	CHRM5 agonist
COc1ccccc1NC(=O)CSc1nnc(C2CCCCC2)n1-c1ccccc1	2	-1	8	2	3	-3
CCOC(=O)C1(CCOc2ccccc2)CCN(Cc2ccc(OCCO)cc2)CC1	-5	-5	3	3	1	-20
Cc1cc2n(n1)C(c1ccc(O)cc1)Nc1ccccc1-2 (configuration not stated)	-1	30*	0	1	13	6
CN(Cc1ccccc1)C(=O)CN1CCN(C(c2ccccc2)c2ccccc2)CC1	-34	-27	11	0	50*	-18
CC1CCN(C(=O)COC(=O)c2ccc3ccccc3n2)CC1	-5	-2	-4	0	4	1
O=C1NC(c2ccccc2)CCO1 (configuration not stated)	9	30*	-4	1	-5	-2
C(=C\c1ccccc1)/CN1CCN(C(c2cccs2)c2nnnn2-c2ccc3c(c2)OCCO3)CC1 (configuration not stated)	-23	-16	70*	4	29*	-7
Nc1ccccc1SC1CC(=O)N(c2ccc(Cl)c(Cl)c2)C1=O (configuration not stated)	-15	-16	28*	15	14	3
O=C(N/N=C\c1c(O)ccc2ccccc12)c1cncc(Br)c1	-10	-7	-6	38*	-6	67*
O=C(COC(=O)C1CCC1)Nc1ccc(OC(F)F)cc1	1	-4	0	1	0	-5
Cc1csc2c(N3CCN(C(=S)Nc4ccc(F)cc4F)CC3)ncnc12	-30	-34	29*	15	-18	5
O=C1C=C(NCCc2ccccc2)C2(CCCCC2)O1	4	10	0	2	-3	3
COc1ccc(C(=O)OCc2csc(C)n2)c(O)c1	2	2	4	2	-12	-2
Cc1cc(N2CCCC2=O)cc(C)c1S(=O)(=O)NCCOc1ccc(C(C)(C)C)cc1	-26	-17	33*	12	28*	2
O=C1C(Cc2ccccc2)Nc2ncnc(N3CCCCC3)c2N1Cc1ccccc1 (configuration not stated)	3	1	9	1	-1	-13
CN(C(=O)COC(=O)c1ccc2ccccc2n1)C1CCCCC1	11	25*	0	2	2	2
Cc1c(NC(=O)COC(=O)Cc2ccc(F)cc2)c(=O)n(-c2ccccc2)n1C	10	2	-4	1	7	-3
Cc1cccc(C(=O)OCC(=O)N2CC(=O)Nc3ccccc32)c1C	11	0	7	2	6	-3
Nc1c(C(=O)N2CCCCC2)sc2nc3c(cc12)CCCC3	0	-3	-3	0	-2	-2
O=C1CN(C(=O)c2cccc(F)c2)C(c2ccc(F)cc2)c2cc(F)ccc2N1 (configuration not stated)	-23	-19	14	8	52*	-8
COc1ccccc1Cc1nc(-c2ccncc2)no1	0	6	6	6	3	2
CC1CN(C(C)C)C(C)CC1OC(=O)c1ccccc1 (configuration not stated)	-18	-9	-4	1	-5	-25
S=c1[nH]nc(-c2cc(-c3ccccc3)n[nH]2)n1/N=C/C(Br)=C/c1ccccc1	5	-7	-13	0	3	3
Cc1ccc(C(c2sc3nc(C)nn3c2O)N2CCN(c3ccccc3F)CC2)cc1 (configuration not stated)	19*	5	-1	0	7	-9
O=C(NC1CCN(C(=O)c2ccccc2Br)CC1)c1ccccc1	0	4	8	1	-22	-3
O=C(CCN1CCN2CCCC2C1)N1c2ccccc2Sc2ccc(Cl)cc21 (configuration not stated)	-10	-18	11	1	16	-7
CN(N)c1nc(C(F)(F)F)nc2ccccc12	-4	1	0	0	-2	-3
